From ChEMBL document CHEMBL1153722, “Design, synthesis, and characterization of peptide-based rab geranylgeranyl transferase inhibitors” (J Med Chem, 2009)
Active and inactive are the calls of the source. The calls are words filed in the database; no cut-off is given here. Square brackets hold non-standard residues; d marks the D form. Peptide text beside a SMILES is read from it. * marks the point of attachment. NMeF = CN[C@@H](Cc1ccccc1)C(=O)O; Cbz = O=C(OCc1ccccc1)*; NHOH = ON*

What was measured:
[1] = Inhibition of rat recombinant Rab geranylgeranyltransferase iin presence of canine Rab7 and rat REP1 by NBD-FPP based continuous fluorimetric assay
Procedure, shortened: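 Continuous fluorometric assay in 96/384-well format: 3 μM Rab7, 3 μM REP1, 9 μM NBD-FPP and 400 nM RabGGTase, with or without inhibitor. IC50 was calculated from three independent measurements.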

[2] = organism: Rattus norvegicus; assay: Inhibition of rat recombinant Rab geranylgeranyltransferase at 100 uM in presence of canine Rab7 and rat REP1 NBD-FPP based continuous fluorimetric assay
Procedure, shortened: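 Continuous fluorometric assay in 96/384-well format: 3 μM Rab7, 3 μM REP1, 9 μM NBD-FPP and 400 nM RabGGTase, with or without inhibitor. […] IC50 was calculated from three independent measurements.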

[3] = Inhibition of rat recombinant Rab geranylgeranyltransferase by SDS-PAGE end point assay
Procedure, shortened: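 End-point transfer of fluorescent prenyl analogues (NBD-GPP or NBD-FPP) to protein substrates was run for 10 min at varied inhibitor concentrations. Substrates were GST-KiRas for FTase, GST-RhoA for GGTase-I and Rab7 for RabGGTase. Reactions were quenched with SDS sample buffer and run on SDS-PAGE. Fluorescent bands were quantified by densitometry.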

[4] = target: protein farnesyltransferase (Rattus norvegicus); assay: Inhibition of rat recombinant FTase by SDS-PAGE end point assay
[5] = target: geranylgeranyltransferase type-I (Rattus norvegicus); assay: Inhibition of rat recombinant GGTase-1 by SDS-PAGE end point assay
[6] = Displacement of Mant-FPP from rat recombinant Rab geranylgeranyltransferase by co-titration based fluorescence assay
Procedure, shortened: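 RabGGTase was titrated into 300 nM Mant-FPP at several fixed inhibitor concentrations. Apparent Kd of Mant-FPP was obtained at each inhibitor level by quadratic fitting. Linear versus hyperbolic dependence of apparent Kd on inhibitor concentration was taken as competitive versus partially competitive binding.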

[7] = organism: Rattus norvegicus; assay: Displacement of NBD-FPP from rat recombinant Rab geranylgeranyltransferase by fluorescence titration
Procedure, shortened: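 Displacement titration: 400 nM NBD-FPP was pre-equilibrated with 550 nM RabGGTase. Inhibitor was added stepwise in 1 or 5 μM increments while NBD fluorescence was monitored. The end point was controlled by a final addition of GGPP to 4 μM.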

[8] = test system: COS-7 (Chlorocebus aethiops); assay: Inhibition of recombinant Rab geranylgeranyltransferase expressed in COS-7 cells assessed as inhibition of geranylgeranylation of EYFP-Rab7 protein by Western blot; set-up: concentration or dose not given beside the values; conditions: dose or concentration not given here
[9] = test system: COS-7 (Chlorocebus aethiops); assay: Inhibition of recombinant Rab geranylgeranyltransferase expressed in COS-7 cells assessed as inhibition of geranylgeranylation of EYFP-Rab7 protein at 10 to 100 uM by Western blot relative to compactin
[10] = test system: COS-7 (Chlorocebus aethiops); assay: Cytotoxicity in monkey COS-7 cells at 100 uM; conditions: COS-7, 100 µM

Row | SMILES | IC50 [1] [µM] | inhibition [2] [%] | IC50 [3] [µM] | IC50 [4] [µM] | IC50 [5] [µM] | Ki [6] [µM] | Activity [7] | inhibition [8] [%] | Activity [9] | Activity [10]
1 | CCCCCCCC(=O)N[C@@H](Cc1c[nH]cn1)C(=O)N[C@@H](Cc1ccccc1)C(=O)N[C@@H](Cc1ccc(O)cc1)CN(C)CCc1ccccn1 | 2.8 |  | 8.8 | 98 | 97 |  |  |  |  | 
2 | CCCCCCCCCCC(=O)N[C@@H](Cc1cnc[nH]1)C(=O)N[C@@H](Cc1c[nH]cn1)C(=O)N[C@@H](Cc1ccc(O)cc1)C(=O)N(C)CCc1ccccn1 |  |  | 10 |  |  | 1.1 | Dose-dependent effect | 70 | Dose-dependent effect | 
3 | CN(C(=O)[C@H](Cc1cnc[nH]1)NC(=O)OCc1ccccc1)[C@@H](Cc1ccccc1)C(=O)N[C@@H](Cc1c[nH]c2ccccc12)C(=O)NO (Cbz-His-[NMeF]-Trp-{NHOH}) |  |  |  |  |  |  |  | 70 | Dose-dependent effect | 
4 | CCCCCCCCCCC(=O)N[C@@H](Cc1ccc(O)cc1)C(=O)N[C@@H](Cc1c[nH]cn1)C(=O)N[C@@H](Cc1ccc(O)cc1)C(=O)N(C)CCc1ccccn1 | 6.3 |  | 4.3 | > 100 | > 100 | 2.8 | Active | 70 | Dose-dependent effect | Non-toxic
5 | CCCCCCCCCCC(=O)N[C@@H](Cc1c[nH]cn1)C(=O)N[C@@H](Cc1ccccc1)C(=O)N[C@@H](Cc1ccc(O)cc1)C(=O)N(C)CCc1ccccn1 |  |  | 2.8 |  |  | 5.4 |  | 70 | Dose-dependent effect | 
6 | O=C(O)C(O)(Cc1cccnc1)P(=O)(O)O (stereo unspecified) |  |  |  |  |  |  |  | 70 | Dose-dependent effect | 

Further lines, with some results ahead:

Row | IC50 [1] [µM] | inhibition [2] [%] | IC50 [3] [µM] | IC50 [4] [µM] | IC50 [5] [µM] | Ki [6] [µM] | Activity [7] | SMILES | inhibition [8] [%] | Activity [9] | Activity [10]
7 | 38 | 86 | 41 | 14 | 2.6 |  |  | O=C(CNC(=O)[C@H](Cc1cn(C(c2ccccc2)(c2ccccc2)c2ccccc2)cn1)NC(=O)c1coc(-c2ccccc2)n1)N[C@@H](Cc1c[nH]cn1)C(=O)O |  |  | 
8 | 25 |  | 31 | 3.4 | 5.6 |  |  | O=C(CNC(=O)c1coc(-c2ccccc2)n1)N[C@@H](Cc1ccccc1)C(=O)N[C@@H](Cc1cn(C(c2ccccc2)(c2ccccc2)c2ccccc2)cn1)C(=O)O |  |  | 
9 | 22.7 |  |  |  |  | 4.5 | Active | CN(C(=O)[C@@H](Cc1c[nH]cn1)NC(=O)OCc1ccccc1)[C@@H](Cc1ccccc1)C(=O)N[C@@H](Cc1ccc(O)cc1)C(=O)O |  |  | 
10 | 8.1 |  | 14 | 13 | 6.9 | 5.3 | Active | O=C(CNC(=O)[C@H](Cc1c[nH]cn1)NC(=O)c1coc(-c2ccccc2)n1)N[C@@H](Cc1cn(C(c2ccccc2)(c2ccccc2)c2ccccc2)cn1)C(=O)O | 70 | Dose-dependent effect | Non-toxic
11 |  |  |  |  |  | 14.5 | Active | CN(C(=O)[C@H](Cc1cnc[nH]1)NC(=O)OCc1ccccc1)[C@@H](Cc1ccccc1)C(=O)N[C@@H](Cc1ccc(O)cc1)C(=O)NO | 70 | Dose-dependent effect | 
